According to the EternaBench riboswitch data:

System: MS2 coat protein
Experiment: apparent Kd, MS2 coat protein; higher = weaker binding; RNA-MaP array; FMN 200 µM where present
How it was run: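 Designs were transcribed by stalled E. coli RNA polymerase on Illumina sequencing-chip clusters. They were titrated with SNAP-549-labelled MS2 coat protein from 0.7 or 1.5 nM, doubling to 3 µM, in 100 mM Tris-HCl pH 7.5, 80 mM KCl, 4 mM MgCl2, BSA, DTT, yeast tRNA and Tween-20, without and then with constant ligand. The apparent Kd is the median of filtered per-cluster fits after normalisation of green signal to red-channel RNA signal and control-cluster median Fmax.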

[1] = designed as: ON switch for flavin mononucleotide, no ligand
[2] = ligand present: flavin mononucleotide, designed as: ON switch for flavin mononucleotide
[3] = designed as: OFF switch for flavin mononucleotide, no ligand
[4] = ligand present: flavin mononucleotide, designed as: OFF switch for flavin mononucleotide

“CCGAAUGUCACAGGAUAUGGUCCGGGCACGGGACCAGAAGGGUGAUCUCACAUGAGGAUCACCCAUGUGCAGGCGUUAGGCUGC” was tested. Which “apparent Kd” value [1] did it give?
Its value is 18.6 nM.

And the “apparent Kd” value [2]?
Its value is 86 nM.

How did the “apparent Kd” value [1] turn out when “UUUUAUGUCAAAGGAUAUAUAAAUAAAUUUAUAACAUGAGGAUCACCCAUGUACUUUAGUAUGAGGUAGAAGGUUGAUAAGAGA” was run?
Its value is 35.4 nM.

What about the “apparent Kd” value [2] of the same sequence?
The value was 23.3 nM.

For “UGCUACGUUUCGUAGCAGUGUCAUCGAGAAGGCCCUGACAUGAGGAUCACCCAUGUUGUUACAUGGGAGGAUAUCGAUGAUACC”, which “apparent Kd” value [1] is on record?
Its value is 11.8 nM.

What about the “apparent Kd” value [2] of the same sequence?
Its value is 5.25 nM.

Which results are given for “AAGUAUAAGGGCAUUAAACAUGAGGAUCACCCAUGUACAAUAGAGGAUAUGCAUUUUGGUUUAGAGUAGAAGGUUAGAGAAAAU”?
apparent Kd [3]: 28.2 nM; apparent Kd [4]: 33.5 nM

How did the “apparent Kd” value [3] turn out when “AAGUAUAGAGGAUAUAGUGAGUACUACAUGAGGAUCACCCAUGUUCUUCAAAGCGUAUUUCUAGAAGGCUAAUGAA” was run?
Its value is 50 nM.

And the “apparent Kd” value [4]?
The value was 114 nM.

For “AAUCCGUCACAUGAGGAUCACCCAUGUGACCCUACUAUUGGACAGGAUAUCCAAGGGUCGAAGCGGGAGAAGGGUCACAAUGGG”, which “apparent Kd” value [1] is on record?
The value was 32.5 nM.

And the “apparent Kd” value [2]?
Its value is 51.9 nM.

With “UCCUGAUCGAGAGGUAGGAGUGGUAGAAGGCGACCGGUGCCAGAUGACAUGAGGAUCACCCAUGUCGAGGAUAUACCACAGAAU” as the sequence, how does the “apparent Kd” value [3] read?
The value was 7.03 nM.

What about the “apparent Kd” value [4] of the same sequence?
The value was 12.3 nM.

Which “apparent Kd” value [3] does the source give for “UUGAUGUCAUCAGGAUAUAGUAUUUAAGACAUAUCUUCUUUCAAACAUGAGGAUCACCCAUGUCGCUAGAAGGGAUGAAUGAUU” here?
The value was 16.6 nM.

What about the “apparent Kd” value [4] of the same sequence?
The value was 14.4 nM.

“GAAGCACGCAUUAACAUGAGGAUCACCCAUGUGAAAACACGUGAGGAUAUCGAUCUGAAGAAGAUCGAGAAGGCACCGUGCUAA” was tested. Which “apparent Kd” value [1] did it give?
The value was 5.53 nM.

And the “apparent Kd” value [2]?
Its value is 5.11 nM.

Which results are given for “GCGGUAUUGUAAGGAUAUACUCUGUGAUGAAGAGUAGAAGGUACUUACAUGAGGAUCACCCAUGUUUUUCGUAAAAGUUACCGC”?
apparent Kd [1]: 16.2 nM; apparent Kd [2]: 10.6 nM

With “UCUUACUGAGGAUAUACUUAGAUUUACAUGAGGAUCACCCAUGUUCCUCUAUGUAUAUAUGUAGAAGGCAGAAGUU” as the sequence, how does the “apparent Kd” value [3] read?
Its value is 25.4 nM.

And the “apparent Kd” value [4]?
The value was 158 nM.

What does the source list for “GGACGUCACAUGAACAUGAGGAUCACCCAUGUAAAUUCUCAUGAGGAUAUGGAUCCUAAUUGGAUCCAGAAGGCAUGGACGUCC”?
apparent Kd [1]: 960 nM; apparent Kd [2]: 373 nM

What does the source list for “AAAAAGGCAGGAUAUACAUGAGGAUCACCCAUGUUUUAAAAAAAAAAAAAAAAAAAAAGUAGAAGGGCCAAAAA”?
apparent Kd [3]: 55.4 nM; apparent Kd [4]: 45.1 nM

For “GGGUCACAUGAGGAUCACCCAUGUGAGGAUAUGAUACUAUGUACUUCGGUACAUAGUAUCAGAAGGCACAUCCC”, which “apparent Kd” value [3] is on record?
The value was 19.2 nM.

What about the “apparent Kd” value [4] of the same sequence?
The value was 35.7 nM.

With “UAUUAAUACGAAGGAUAUGGUUACAUGAGGAUCACCCAUGUAUGUAUAUUGAUCUAGUUUUUUAACCAGAAGGUCGUGAGUAAA” as the sequence, how does the “apparent Kd” value [3] read?
Its value is 30.6 nM.

And the “apparent Kd” value [4]?
Its value is 48.6 nM.

For “CGCAACAUGAGGAUCACCCAUGUUCGCGGGCAAUUUUAGUGCAGAAGGGACAACGAAACGUAGGGUCAGGAUAUGCAUGUGCGC”, which “apparent Kd” value [1] is on record?
The value was 5.26 nM.

And the “apparent Kd” value [2]?
The value was 5.17 nM.

How did the “apparent Kd” value [3] turn out when “AUAAAUCAUGUAGGAUAUGCGUGGCGAAGCUAUGCAGAAGGACAUGAGGAUCACCCAUGUCUUUCUGUCUGCGUACAGACAGGA” was run?
The value was 23.9 nM.

And the “apparent Kd” value [4]?
Its value is 115 nM.

How did the “apparent Kd” value [3] turn out when “UUCCAGCUUGUCAGGAUAUACUUAGGGUAAUCAGAGUAGAAGGGACAUGAGGAUCACCCAUGUGACGCUUGAGC” was run?
Its value is 65.2 nM.

And the “apparent Kd” value [4]?
The value was 118 nM.

“GUAGAGUAAGGAUAUGGUGAAUAGGAUAGAAUGGUUAGAAACCAGAAGGUACAUGAGGAUCACCCAUGUAAUGU” was tested. Which “apparent Kd” value [3] did it give?
The value was 21 nM.

And the “apparent Kd” value [4]?
The value was 21.1 nM.

For “GAAUAGAAAGAUUAAUAUGAUUACAUGAGGAUCACCCAUGUAUAGGAUAUCGACGUCAAUGACGUCGAGAAGGAUACAUAAUAA”, which “apparent Kd” value [3] is on record?
The value was 14.5 nM.

And the “apparent Kd” value [4]?
The value was 26.1 nM.

Which “apparent Kd” value [1] does the source give for “GGGUACAUCGGAGGAUAUCAUGUAAAUACAUGAGGAUCACCCAUGUCGUUGGAGACAUCGGAGAUUGAGAAGGCCGAUGUACCG” here?
The value was 199 nM.

What about the “apparent Kd” value [2] of the same sequence?
Its value is 339 nM.

What does the source list for “GGCAUAAACGAGGAUAUCGAUACGGAAACGUAUCGAGAAGGUGUAACAUGAGGAUCACCCAUGUUCCUCAAGCC”?
apparent Kd [3]: 38.6 nM; apparent Kd [4]: 39.5 nM

How did the “apparent Kd” value [3] turn out when “CCUCACAGAGGAUAUACGUCCACUGAACCCAUGAGGUUGCCACAUGAGGAUCACCCAUGUAGAAGGCUGUGCUG” was run?
The value was 20.1 nM.

What about the “apparent Kd” value [4] of the same sequence?
The value was 42.9 nM.

Which results are given for “GGAUAGGACAGAGGAUAUACGUGCUAGAGACACUAGCAAAAUUUCCUCACAUGAGGAUCACCCAUGUAGAAGGCUGUCCUAUCG”?
apparent Kd [3]: 15.4 nM; apparent Kd [4]: 405 nM

Which “apparent Kd” value [1] does the source give for “AAGAAACAUGAGGAUCACCCAUGUGAGAAUAUGGGAGGAUAUACAAGGACGUAAGUCAAGGUAGAAGGCCUAAGAA” here?
Its value is 171 nM.

And the “apparent Kd” value [2]?
The value was 29.7 nM.

Which results are given for “GCUCUUGUCAAGAAGGGCUCGCGGGACGCUGCAGCAGGAUAUUGACAUGAGGAUCACCCAUGUCGACCGGAACACCAUUGAGGG”?
apparent Kd [3]: 22.2 nM; apparent Kd [4]: 196 nM

For “UGGUCGGAGACAGGAUAUGUGACUGCAUAGUGCACAGAAGGGUCUACAUGAGGAUCACCCAUGUCACCGAACACCAAACAACAA”, which “apparent Kd” value [1] is on record?
The value was 412 nM.

And the “apparent Kd” value [2]?
The value was 41.2 nM.
